In ChEMBL document CHEMBL1125493, “HIV-1 neutralization and tumor cell proliferation inhibition in vitro by simplified analogues of pyrido[4,3,2-mn]thiazolo[5,4-b]acridine marine alkaloids” (J Med Chem, 1992):

Key:
[1] = Calu3 lung tumor cell proliferation inhibition by the compound in vitro at a concentration of 0.7 uM.; assay type: functional, Homo sapiens
In short: (§1)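 Tumor cells grown in RPMI-1640 in 1% agar with 5% fetal bovine serum, exposed to set compound concentrations for 1 week. Viability scored against a control given distilled water in place of drug. 5-fluorouracil served as reference cytotoxic drug. Reported as concentration-dependent cell survival.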

[2] = Calu3 lung tumor cell proliferation inhibition by the compound in vitro at a concentration of 7.0 uM.; assay type: functional, Homo sapiens; in short: as §1
[3] = Calu3 lung tumor cell proliferation inhibition by the compound in vitro at a concentration of 70 uM.; assay type: functional, Homo sapiens; in short: as §1
[4] = system: COLO 320DM; test: COLO 320DM colon tumor cell proliferation inhibition by the compound in vitro at a concentration of 0.7 uM.; assay type: functional, Homo sapiens; in short: as §1
[5] = system: COLO 320DM; test: COLO 320DM colon tumor cell proliferation inhibition by the compound in vitro at a concentration of 7.0 uM.; assay type: functional, Homo sapiens; in short: as §1
[6] = system: COLO 320DM; test: COLO 320DM colon tumor cell proliferation inhibition by the compound in vitro at a concentration of 70 uM.; assay type: functional, Homo sapiens; in short: as §1
[7] = system: MCF7; test: […] breast tumor cell proliferation inhibition by the compound in vitro at a concentration 7.0 of uM; assay type: functional, Homo sapiens; in short: as §1
[8] = system: MCF7; test: […] breast tumor cell proliferation inhibition by the compound in vitro at a concentration 70 of uM; assay type: functional, Homo sapiens; in short: as §1
[9] = system: MCF7; test: […] breast tumor cell proliferation inhibition by the compound in vitro at a concentration of 0.7 uM.; assay type: functional, Homo sapiens; in short: as §1
[10] = Calu3 lung tumor cell proliferation inhibition by the compound in vitro at a concentration of 0.6 uM.; assay type: functional, Homo sapiens
In short: (§2)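 Tumor cells grown in RPMI-1640 in 1% agar with 5% fetal bovine serum, exposed to the specified concentrations for 1 week. Viability was assessed against a control given distilled water in place of drug. 5-Fluorouracil served as the positive cytotoxic standard. Results are reported as concentration-dependent cell survival.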

[11] = Calu3 lung tumor cell proliferation inhibition by the compound in vitro at a concentration of 6.0 uM.; assay type: functional, Homo sapiens; in short: as §2
[12] = Calu3 lung tumor cell proliferation inhibition by the compound in vitro at a concentration of 60 uM.; assay type: functional, Homo sapiens; in short: as §2
[13] = system: COLO 320DM; test: COLO 320DM colon tumor cell proliferation inhibition by the compound in vitro at a concentration of 0.6 uM.; assay type: functional, Homo sapiens; in short: as §2
[14] = system: COLO 320DM; test: COLO 320DM colon tumor cell proliferation inhibition by the compound in vitro at a concentration of 6.0 uM.; assay type: functional, Homo sapiens; in short: as §2
[15] = system: COLO 320DM; test: COLO 320DM colon tumor cell proliferation inhibition by the compound in vitro at a concentration of 60 uM.; assay type: functional, Homo sapiens; in short: as §2
[16] = system: Human immunodeficiency virus 1; test: Inhibitory effect (100 uM) against HIV-1 in human peripheral blood monocyte cells(PBMC) (EC50 ->28.6 ug/mL); assay type: functional
[17] = system: Human immunodeficiency virus 1; test: Protection of MT-4 lymphocytes by the compound against HIV-1 infectivity in vitro at a concentration of 100 ug/mL (0.35 uM/mL); assay type: functional
In short: (§3)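 Virus (HIV-1 Molt IIIB, ~2 × 10^4 TCID50) preincubated with compound 1 h at 37 °C, 5% CO2. Then added to MT-4 cells (5 × 10^5 cells/well) and cultured at 37 °C. Trypan blue viability counts taken on days 4 and 7, triplicate at each concentration. Controls were infected and uninfected cells. Reported as % viable (surviving) MT-4 cells.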

[18] = system: Human immunodeficiency virus 1; test: Protection of MT-4 lymphocytes by the compound against HIV-1 infectivity in vitro at a concentration of 200 ug/mL (0.70 uM/mL); assay type: functional; in short: as §3
[19] = system: Human immunodeficiency virus 1; test: Protection of MT-4 lymphocytes by the compound against HIV-1 infectivity in vitro at a concentration of 400 ug/mL (1.4 uM/mL); assay type: functional; in short: as §3
[20] = system: Human immunodeficiency virus 1; test: Percent HIV-1 bound to H-9 cells at a concentration of 100(ug/mL).; assay type: functional
In short: (§4)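 HIV-1 Molt IIIB (50 μL) incubated overnight with compound at 100 μg/mL, then with uninfected H-9 cells 2 h at 37 °C. Washed; stained with HIV-positive human serum (1:100) then FITC anti-human IgG (1:10), 30 min at 4 °C each. Formaldehyde-fixed (0.5%) and analysed by flow cytometry for % virus bound and % binding inhibition.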

[21] = system: Human immunodeficiency virus 1; test: Inactivation of HIV-MN strain in MT-4 lymphocytes in vitro at a concentration of 100 ug/mL (0.35 uM/mL).; assay type: functional
In short: (§5)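 Compound (50 μL) was mixed with 50 μL of HIV-1 Molt IIIB or HIV-MN inoculum in RPMI 1640 for 1 h at room temperature. The mixture was added to 5 × 10^4 MT-4 cells and kept 7 days at 37 °C, 5% CO2. MTT (5.0 mg/mL) was added for 4 h, the reaction was stopped with 0.04 N HCl/2-propanol, and OD was read at 570 nm. % inactivation was calculated from OD relative to uninfected cells and untreated virus, mean of three.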

[22] = system: Human immunodeficiency virus 1; test: Inactivation of HIV-MN strain in MT-4 lymphocytes in vitro at a concentration of 200 ug/mL (0.70 uM/mL).; assay type: functional; in short: as §5
[23] = system: Human immunodeficiency virus 1; test: Inactivation of HIV-MN strain in MT-4 lymphocytes in vitro at a concentration of 400 ug/mL (1.40 uM/mL).; assay type: functional; in short: as §5
[24] = system: Human immunodeficiency virus 1; test: Inactivation of HIV-MoltIIIB strain in MT-4 lymphocytes in vitro at a concentration of 100 ug/mL (0.35 uM/mL).; assay type: functional; in short: as §5
[25] = system: Human immunodeficiency virus 1; test: Inactivation of HIV-MoltIIIB strain in MT-4 lymphocytes in vitro at a concentration of 200 ug/mL (0.70 uM/mL).; assay type: functional; in short: as §5
[26] = system: Human immunodeficiency virus 1; test: Inactivation of HIV-MoltIIIB strain in MT-4 lymphocytes in vitro at a concentration of 400 ug/mL (1.4 uM/mL).; assay type: functional; in short: as §5
[27] = system: Human immunodeficiency virus 1; test: Percent inhibition of HIV-1 binding to H-9 cells at a concentration of 100(ug/mL).; assay type: functional; in short: as §4
[28] = system: Human immunodeficiency virus 1; test: Inhibitory effect against HIV-1 induced cytopathic effects(HIV-1 neutralization) in MT-4 lymphocytes at a concentration of 100 ug/mL (0.3500 uM/mL).; assay type: functional
In short: (§6)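 HIV-1 Molt IIIB (~2 × 10^4 TCID50 in 100 μL) preincubated 1 h at 37 °C with a single compound dose, then added to MT-4 cells (5 × 10^5 cells/well, 1 mL). Cultured at 37 °C, 5% CO2. Viable cells counted by trypan blue exclusion on days 4 and 7. Triplicates; % viable cells. Controls: infected cells (positive), uninfected cells (negative).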

[29] = system: MT4; test: Cytotoxic effect in cultured MT-4 lymphocytes at a concentration of 100 ug/mL (0.3500 uM/mL).; assay type: functional, Homo sapiens
In short: (§7)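 MT-4 cells at 5 × 10^4 cells/well, 1 mL total, cultured with compound diluted in RPMI 1640 with 10% FBS, 10 mM HEPES, penicillin/streptomycin and 2 mM glutamine, at 37 °C under 5% CO2. Viability was scored by trypan blue exclusion on days 4 and 7, in triplicate, as % viable cells.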

[30] = system: MCF7; test: […] breast tumor cell proliferation inhibition by the compound in vitro at a concentration of 0.6 uM.; assay type: functional, Homo sapiens
In short: (§8)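 Breast tumor cells treated with specified compound concentrations in RPMI-1640 in 1% agar with 5% FBS for 1 week. Viability compared with a control given distilled water in place of drug; 5-fluorouracil as standard cytotoxic drug. Reported as concentration-dependent cell survival.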

[31] = system: MCF7; test: […] breast tumor cell proliferation inhibition by the compound in vitro at a concentration of 6.0 uM.; assay type: functional, Homo sapiens; in short: as §8
[32] = system: MCF7; test: […] breast tumor cell proliferation inhibition by the compound in vitro at a concentration of 60 uM.; assay type: functional, Homo sapiens; in short: as §8
[33] = system: MT4; test: Cytotoxic effect in cultured MT-4 lymphocytes at a concentration of 10 ug/mL (0.0350 uM/mL).; assay type: functional, Homo sapiens; in short: as §7
[34] = system: MT4; test: Cytotoxic effect in cultured MT-4 lymphocytes at a concentration of 2 ug/mL (0.0070 uM/mL).; assay type: functional, Homo sapiens; in short: as §7
[35] = system: Human immunodeficiency virus 1; test: Protection of MT-4 lymphocytes by the compound against HIV-1 infectivity in vitro at a concentration of 0.008 ug/mL (0.00003 uM/mL); assay type: functional; in short: as §3
[36] = system: Human immunodeficiency virus 1; test: Protection of MT-4 lymphocytes by the compound against HIV-1 infectivity in vitro at a concentration of 0.016 ug/mL (0.00006 uM/mL); assay type: functional; in short: as §3
[37] = system: Human immunodeficiency virus 1; test: Protection of MT-4 lymphocytes by the compound against HIV-1 infectivity in vitro at a concentration of 0.032 ug/mL ([…] uM/mL); assay type: functional; in short: as §3
[38] = system: Human immunodeficiency virus 1; test: microbe, parasite or virus in culture
[39] = system: Human immunodeficiency virus 1; test: Inhibitory effect (100 uM) against HIV-1 in human peripheral blood monocyte cells(PBMC) (EC50 ->34.5 ug/mL); assay type: functional
[40] = system: Human immunodeficiency virus 1; test: Inhibitory effect against HIV-1 induced cytopathic effects(HIV-1 neutralization) in MT-4 lymphocytes at a concentration of 100 ug/mL (0.2900 uM/mL).; assay type: functional; in short: as §6
[41] = system: MT4; test: Cytotoxic effect in cultured MT-4 lymphocytes at a concentration of 10 ug/mL (0.0290 uM/mL).; assay type: functional, Homo sapiens; in short: as §7
[42] = system: MT4; test: Cytotoxic effect in cultured MT-4 lymphocytes at a concentration of 100 ug/mL (0.2900 uM/mL).; assay type: functional, Homo sapiens; in short: as §7
[43] = system: MT4; test: Cytotoxic effect in cultured MT-4 lymphocytes at a concentration of 2 ug/mL (0.0060 uM/mL).; assay type: functional, Homo sapiens; in short: as §7

SMILES: O=c1[nH]cc(F)c(=O)[nH]1 [FLUOROURACIL]
- Viability [1]: 80%
- Viability [2]: 32%
- Viability [3]: 17%
- Viability [4]: 79%
- Viability [5]: 5%
- Viability [6]: 2%
- Viability [7]: 10%
- Viability [8]: 5%
- Viability [9]: 29%

SMILES: O=C([O-])CSc1ccc2nc3ccccc3c(O)c2c1.[Na+]
- Viability [10]: 113%
- Viability [11]: 48%
- Viability [12]: 0%
- Viability [13]: 110%
- Viability [14]: 41%
- Viability [15]: 0%
- Inhibition [16]: 31%
- Survival [17]: 72.7%
- Survival [18]: 81.4%
- Survival [19]: 84.2%
- Bound [20]: 22.4%
- Inactivation [21]: 13.1%
- Inactivation [22]: 40.5%
- Inactivation [23]: 25%
- Inactivation [24]: 21%
- Inactivation [25]: 100%
- Inactivation [26]: 74.3%
- Inhibition [27]: 32.7%
- Viability [28]: 70.9%
- Viability [29]: 92.6%
- Viability [30]: 85%
- Viability [31]: 19%
- Viability [32]: 0%
- Viability [33]: 93.3%
- Viability [34]: 96.7%

SMILES: Cc1cn([C@H]2C[C@H](N=[N+]=[N-])[C@@H](CO)O2)c(=O)[nH]c1=O [ZIDOVUDINE]
- Survival [35]: 74.3%
- Survival [36]: 79.4%
- Survival [37]: 78.3%
- EC50 [38]: 4 nM

SMILES: Nc1nc2cc3c(O)c4ccccc4nc3cc2[nH]1
- Inhibition [39]: 33%
- Viability [40]: 12.5%
- Viability [41]: 88.8%
- Viability [42]: 81.5%
- Viability [43]: 90%
